# Assay results taken from ChEMBL document CHEMBL4765238, “Structure-Based Discovery and Optimization of Benzo[ d]isoxazole Derivatives as Potent and Selective BET Inhibitors for Potential Treatment of Castration-Resistant Prostate Cancer (CRPC)” (J Med Chem, 2018).
# Active and inactive are the calls of the source. The calls are words filed in the database; no cut-off is given here.
# Tests used:
# [1] = biological target: Bromodomain-containing protein 4 (Homo sapiens, UniProt O60885); assay: Binding affinity to human recombinant His6-tagged BRD4 bromodomain 1 (N44 to E168 residues) expressed in Escherichia coli BL21 (DE3) cells assessed as change in melting temperature at 200 uM incubated for 30 mins by SYPRO orange dye based thermal shift assay
# How it was run: (§1)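 Thermal shift assay measuring change in melting temperature of each isolated bromodomain module in the presence of compound versus without.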
# [2] = biological target: T1, Bromodomain-containing protein 1 (Homo sapiens) (UniProt O95696); assay: Binding affinity to human recombinant His6-tagged BRD1 (E556 to A688 residues) expressed in Escherichia coli BL21 (DE3) cells assessed as change in melting temperature at 200 uM incubated for 30 mins by SYPRO orange dye based thermal shift assay; how it was run: as §1
# T1 sequence (whole entry): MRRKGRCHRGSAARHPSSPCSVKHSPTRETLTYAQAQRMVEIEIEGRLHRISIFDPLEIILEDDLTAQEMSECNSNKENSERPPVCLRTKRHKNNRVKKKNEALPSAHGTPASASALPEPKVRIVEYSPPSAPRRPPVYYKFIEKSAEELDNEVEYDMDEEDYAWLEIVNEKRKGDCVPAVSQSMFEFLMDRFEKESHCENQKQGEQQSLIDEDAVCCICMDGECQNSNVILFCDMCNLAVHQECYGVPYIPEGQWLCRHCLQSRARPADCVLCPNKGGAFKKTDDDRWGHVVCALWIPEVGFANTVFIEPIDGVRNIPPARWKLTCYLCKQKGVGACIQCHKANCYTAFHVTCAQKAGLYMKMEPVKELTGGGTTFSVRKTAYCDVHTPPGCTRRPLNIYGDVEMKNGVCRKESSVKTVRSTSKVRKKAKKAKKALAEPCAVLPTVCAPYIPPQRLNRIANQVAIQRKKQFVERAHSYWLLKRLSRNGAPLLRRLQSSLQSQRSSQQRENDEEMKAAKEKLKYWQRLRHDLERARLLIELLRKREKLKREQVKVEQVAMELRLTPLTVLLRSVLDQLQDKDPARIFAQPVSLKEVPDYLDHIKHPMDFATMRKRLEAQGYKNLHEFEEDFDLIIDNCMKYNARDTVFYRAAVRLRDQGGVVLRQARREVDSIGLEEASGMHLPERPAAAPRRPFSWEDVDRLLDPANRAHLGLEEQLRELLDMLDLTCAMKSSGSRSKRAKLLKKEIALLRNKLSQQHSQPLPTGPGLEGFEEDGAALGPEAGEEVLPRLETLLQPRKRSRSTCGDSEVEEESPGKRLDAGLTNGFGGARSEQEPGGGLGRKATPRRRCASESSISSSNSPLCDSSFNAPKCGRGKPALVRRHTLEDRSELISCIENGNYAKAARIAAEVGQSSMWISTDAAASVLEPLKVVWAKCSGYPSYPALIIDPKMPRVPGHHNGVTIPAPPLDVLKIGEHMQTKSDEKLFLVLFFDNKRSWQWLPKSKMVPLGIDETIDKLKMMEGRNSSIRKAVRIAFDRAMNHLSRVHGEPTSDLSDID
# [3] = biological target: T2, Bromodomain-containing protein 9 (Homo sapiens) (UniProt Q9H8M2); assay: Binding affinity to human recombinant His6-tagged BRD9 (L14 to Q134 residues) expressed in Escherichia coli BL21 (DE3) cells assessed as change in melting temperature at 200 uM incubated for 30 mins by SYPRO orange dye based thermal shift assay; how it was run: as §1
# T2 sequence (whole entry): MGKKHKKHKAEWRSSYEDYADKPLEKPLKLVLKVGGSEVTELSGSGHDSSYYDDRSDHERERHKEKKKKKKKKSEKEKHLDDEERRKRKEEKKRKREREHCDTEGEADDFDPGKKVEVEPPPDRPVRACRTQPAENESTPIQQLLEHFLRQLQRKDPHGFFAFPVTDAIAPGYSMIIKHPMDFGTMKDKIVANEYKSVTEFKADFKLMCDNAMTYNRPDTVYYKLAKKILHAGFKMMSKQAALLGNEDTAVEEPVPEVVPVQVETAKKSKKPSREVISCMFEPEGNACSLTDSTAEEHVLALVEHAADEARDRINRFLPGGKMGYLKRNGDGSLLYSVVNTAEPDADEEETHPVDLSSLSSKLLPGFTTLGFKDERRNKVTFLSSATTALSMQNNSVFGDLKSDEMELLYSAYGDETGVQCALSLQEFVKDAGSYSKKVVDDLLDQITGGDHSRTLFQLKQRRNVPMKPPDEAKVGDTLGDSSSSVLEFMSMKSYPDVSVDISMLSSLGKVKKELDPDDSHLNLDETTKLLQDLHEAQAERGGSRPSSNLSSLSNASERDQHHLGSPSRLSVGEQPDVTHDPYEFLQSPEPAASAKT
# [4] = biological target: Bromodomain testis-specific protein (Homo sapiens) (UniProt Q58F21); assay: Binding affinity to human recombinant His6-tagged BRDT bromodomain 1 (N21 to E137 residues) expressed in Escherichia coli BL21 (DE3) cells assessed as change in melting temperature at 200 uM incubated for 30 mins by SYPRO orange dye based thermal shift assay; how it was run: as §1
# VCaP [5] = assay: Inhibition of BET bromodomain in human VCaP cells assessed as suppression of full-length androgen receptor mRNA expression at 5 uM incubated for 48 hrs by SYBR green dye based qRT-PCR analysis; type: cell-based
# How it was run: (§2)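 LNCaP or VCaP cells exposed to vehicle (DMSO) or compound at 5 µM for 48 h; mRNA levels measured by qRT-PCR; mean ± s.e.m., n = 3; two-tailed Student's t-test.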
# LNCaP [6] = assay: Inhibition of BET bromodomain in human LNCaP cells assessed as suppression of KLK2 mRNA expression at 5 uM incubated for 48 hrs by SYBR green dye based qRT-PCR analysis; type: cell-based; how it was run: as §2
# VCaP [7] = assay: Inhibition of BET bromodomain in human VCaP cells assessed as suppression of AR-V7 mRNA expression at 5 uM incubated for 48 hrs by SYBR green dye based qRT-PCR analysis; type: cell-based; how it was run: as §2
# [8] = Cmax in Sprague-Dawley rat at 2 mg/kg, iv by LC/MS analysis; type: ADME, organism-based; design: route intravenous, dose 2 mg/kg; conditions: in vivo
# How it was run: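 Sprague-Dawley rats dosed iv at 2 mg/kg (a separate oral arm received 10 mg/kg); plasma exposure parameters derived from the concentration–time profile.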
# LNCaP C4-2B = assay: Inhibition of colony formation in human LNCaP C4-2B cells incubated for 14 days by crystal violet staining based assay; type: functional, cell-based; conditions: dose 0.5-2 µM, time 14.0 day
# How it was run: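 C4-2B cells cultured with vehicle (DMSO) or compound at 0.5, 1.0 or 2.0 μM for 14 days, then colonies stained and counted against vehicle.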
# VCaP [9] = assay: Inhibition of BET bromodomain in human VCaP cells assessed as suppression of Myc mRNA expression at 5 uM incubated for 48 hrs by SYBR green dye based qRT-PCR analysis; type: cell-based; how it was run: as §2
# LNCaP [10] = assay: Inhibition of BET bromodomain in human LNCaP cells assessed as suppression of TMPRSS2 mRNA expression at 5 uM incubated for 48 hrs by SYBR green dye based qRT-PCR analysis; type: cell-based; how it was run: as §2
# NCI-H1975 = assay: Antiproliferative activity against human NCI-H1975 cells assessed as reduction in cell viability incubated for 72 hrs by cell-titer glo assay; type: functional, cell-based; conditions: NCI-H1975, 72 h
SMILES,ΔTm [1],ΔTm [2],ΔTm [3],ΔTm [4],inhibition (VCaP [5]),inhibition (LNCaP [6]),inhibition (VCaP [7]),Cmax [8],inhibition (LNCaP C4-2B),inhibition (VCaP [9]),inhibition (LNCaP [10]),IC50 (NCI-H1975)
Cc1noc2c(Br)cc(-c3nc4ccc(N5CCOCC5)cc4n3CC3CCCCC3)cc12,9.2 °C,0 °C,-0.9 °C,4.2 °C,,,,,,,,
CNc1cc2onc(C)c2cc1NS(=O)(=O)c1cc(Br)ccc1OC,9.2 °C,-0.4 °C,-0.8 °C,5.1 °C,,,,,,,,
Cc1noc2ccc(-c3nc4ccc(N5CCOC[C@@H]5C)cc4n3CC3CCCCC3)cc12,9.9 °C,0.3 °C,-0.8 °C,3.6 °C,Active,Active,Active,807 ng/mL,Dose-dependent effect,Active,Active,> 5 µM
COc1cc2onc(C)c2cc1NS(=O)(=O)c1cc(Br)ccc1OC,9.8 °C,-0.1 °C,-0.9 °C,5.6 °C,Active,Active,Active,1390 ng/mL,Dose-dependent effect,Active,Active,2.5 µM
